Laboratory results: ChEMBL document CHEMBL1147085, “Metabolism and pharmacokinetics of a novel Src kinase inhibitor TG100435 ([7-(2,6-dichloro-phenyl)-5-methyl-benzo[1,2,4]triazin-3-yl]-[4-(2-pyrrolidin-1-yl-ethoxy)-phenyl]-amine) and its active N-oxide metabolite TG100855 …” (Drug Metab Dispos, 2007)

What was measured:
[1] = target: Tyrosine-protein kinase Lck (Homo sapiens, UniProt P06239); assay: Inhibition of Lck by luminescence based kinase assay
Ephrin type-B receptor 4 = target: T1, Ephrin type-B receptor 4 (Homo sapiens, UniProt P54760); assay: Inhibition of EphB4 by luminescence based kinase assay
T1 sequence (P54760 whole entry): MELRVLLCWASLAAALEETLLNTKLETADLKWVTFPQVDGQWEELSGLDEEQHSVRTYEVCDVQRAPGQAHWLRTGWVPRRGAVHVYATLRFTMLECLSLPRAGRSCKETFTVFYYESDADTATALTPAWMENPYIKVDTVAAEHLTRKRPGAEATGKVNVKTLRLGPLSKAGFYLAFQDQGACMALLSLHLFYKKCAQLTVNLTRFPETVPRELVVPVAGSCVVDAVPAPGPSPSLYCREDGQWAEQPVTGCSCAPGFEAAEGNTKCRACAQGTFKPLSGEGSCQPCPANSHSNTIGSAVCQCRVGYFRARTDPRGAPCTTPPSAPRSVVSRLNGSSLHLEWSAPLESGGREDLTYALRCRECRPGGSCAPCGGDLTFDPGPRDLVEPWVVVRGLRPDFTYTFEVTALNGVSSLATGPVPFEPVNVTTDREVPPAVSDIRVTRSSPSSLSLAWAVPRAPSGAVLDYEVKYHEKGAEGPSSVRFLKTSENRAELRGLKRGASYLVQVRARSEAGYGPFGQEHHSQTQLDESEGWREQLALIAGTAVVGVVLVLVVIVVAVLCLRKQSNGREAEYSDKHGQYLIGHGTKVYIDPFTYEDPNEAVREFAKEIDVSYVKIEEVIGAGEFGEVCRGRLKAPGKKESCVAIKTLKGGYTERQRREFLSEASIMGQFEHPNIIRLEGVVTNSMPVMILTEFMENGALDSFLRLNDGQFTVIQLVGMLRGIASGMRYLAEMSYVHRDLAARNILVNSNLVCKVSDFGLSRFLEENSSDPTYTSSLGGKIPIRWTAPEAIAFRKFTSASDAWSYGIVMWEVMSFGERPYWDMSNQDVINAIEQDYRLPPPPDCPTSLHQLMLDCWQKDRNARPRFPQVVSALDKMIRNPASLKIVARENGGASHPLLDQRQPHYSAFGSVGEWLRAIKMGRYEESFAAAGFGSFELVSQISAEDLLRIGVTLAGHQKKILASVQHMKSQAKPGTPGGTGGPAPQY

[2] = AUC (0 to infinity) in BALB/c mouse at 5 mg/kg, iv; type: ADME, organism-based; parameters: time infinity, dose 5 mg/kg, route intravenous; details: plasma
In short: (§1)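 Male BALB/c mice (~25 g); fasted overnight for single p.o. dosing, not fasted for i.v. or i.p. dosing. Composite blood sampling, n=3 per time point: 5, 15, 30 min, 1, 3, 6, 24, 48 hr after i.v. dose; 0.5, 1, 3, 5, 8, 24, 30, 48 hr after p.o. or i.p. dose. Heparinized plasma, both parent and N-oxide measured by LC/MS/MS (MRM 494.2/98.1 and 510.2/98.1); non-compartmental analysis, AUC by linear trapezoidal rule.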

[3] = AUC (0 to infinity) in BALB/c mouse at 5 mg/kg, ip; type: ADME, organism-based; parameters: time infinity, dose 5 mg/kg, route intraperitoneal; details: plasma; in short: as §1
[4] = AUC (0 to infinity) in Sprague-Dawley rat at 5 mg/kg, iv; type: ADME, organism-based; parameters: time infinity, dose 5 mg/kg, route intravenous; details: plasma
[5] = AUC (0 to infinity) in Sprague-Dawley rat at 5 mg/kg, ip; type: ADME, organism-based; parameters: time infinity, dose 5 mg/kg, route intraperitoneal; details: plasma
[6] = Drug level in BALB/c mouse plasma at 5 mg/kg, iv; type: ADME, organism-based; parameters: dose 5 mg/kg, route intravenous; in short: as §1
Mus musculus [7] = assay: Drug level in BALB/c mouse plasma at 5 mg/kg, ip; type: ADME, organism-based; parameters: dose 5 mg/kg, route intraperitoneal; details: in vivo; in short: as §1
[8] = Drug level in Sprague-Dawley rat plasma at 5 mg/kg, iv; type: ADME, organism-based; parameters: dose 5 mg/kg, route intravenous
Rattus norvegicus [9] = assay: Drug level in Sprague-Dawley rat plasma at 5 mg/kg, ip; type: ADME, organism-based; parameters: dose 5 mg/kg, route intraperitoneal; details: in vivo
[10] = Half life in BALB/c mouse at 5 mg/kg, iv; type: ADME, organism-based; parameters: dose 5 mg/kg, route intravenous; details: in vivo; in short: as §1
[11] = Half life in BALB/c mouse at 5 mg/kg, ip; type: ADME, organism-based; parameters: dose 5 mg/kg, route intraperitoneal; details: in vivo; in short: as §1
[12] = Half life in Sprague-Dawley rat at 5 mg/kg, iv; type: ADME, organism-based; parameters: dose 5 mg/kg, route intravenous; details: in vivo
[13] = Half life in Sprague-Dawley rat at 5 mg/kg, ip; type: ADME, organism-based; parameters: dose 5 mg/kg, route intraperitoneal; details: in vivo
[14] = Volume of distribution in BALB/c mouse at 5 mg/kg, iv; type: ADME, organism-based; parameters: dose 5 mg/kg, route intravenous; details: in vivo
Mus musculus [15] = assay: Volume of distribution in BALB/c mouse at 5 mg/kg, ip; type: ADME, organism-based; parameters: dose 5 mg/kg, route intraperitoneal; details: in vivo; in short: as §1
[16] = Volume of distribution in Sprague-Dawley rat at 5 mg/kg, iv; type: ADME, organism-based; parameters: dose 5 mg/kg, route intravenous; details: in vivo
Rattus norvegicus [17] = assay: Volume of distribution in Sprague-Dawley rat at 5 mg/kg, ip; type: ADME, organism-based; parameters: dose 5 mg/kg, route intraperitoneal; details: in vivo
[18] = Clearance in BALB/c mouse at 5 mg/kg, iv; type: ADME, organism-based; parameters: dose 5 mg/kg, route intravenous; details: in vivo; in short: as §1
[19] = Clearance in BALB/c mouse at 5 mg/kg, ip; type: ADME, organism-based; parameters: dose 5 mg/kg, route intraperitoneal; details: in vivo; in short: as §1
[20] = Clearance in Sprague-Dawley rat at 5 mg/kg, iv; type: ADME, organism-based; parameters: dose 5 mg/kg, route intravenous; details: in vivo
[21] = Clearance in Sprague-Dawley rat at 5 mg/kg, ip; type: ADME, organism-based; parameters: dose 5 mg/kg, route intraperitoneal; details: in vivo
Mus musculus [22] = assay: AUC (0 to infinity) in BALB/c mouse assessed as AUC of ([7-(2,6-Dichloro-phenyl)-5-methyl-benzo[1,2,4]triazin-3-yl]-[4-(2-pyrrolidin-1-yl-ethoxy)-phenyl]-amine) at 5 mg/kg, iv; type: ADME, organism-based, Plasma; parameters: time infinity, dose 5 mg/kg, route intravenous; details: in vivo; in short: as §1
Mus musculus [23] = assay: AUC (0 to infinity) in BALB/c mouse assessed as AUC of ([7-(2,6-Dichloro-phenyl)-5-methyl-benzo[1,2,4]triazin-3-yl]-[4-(2-pyrrolidin-1-yl-ethoxy)-phenyl]-amine) at 5 mg/kg, ip; type: ADME, organism-based, Plasma; parameters: time infinity, dose 5 mg/kg, route intraperitoneal; details: in vivo; in short: as §1

Sequence of Tyrosine-protein kinase Lck (P06239 whole entry): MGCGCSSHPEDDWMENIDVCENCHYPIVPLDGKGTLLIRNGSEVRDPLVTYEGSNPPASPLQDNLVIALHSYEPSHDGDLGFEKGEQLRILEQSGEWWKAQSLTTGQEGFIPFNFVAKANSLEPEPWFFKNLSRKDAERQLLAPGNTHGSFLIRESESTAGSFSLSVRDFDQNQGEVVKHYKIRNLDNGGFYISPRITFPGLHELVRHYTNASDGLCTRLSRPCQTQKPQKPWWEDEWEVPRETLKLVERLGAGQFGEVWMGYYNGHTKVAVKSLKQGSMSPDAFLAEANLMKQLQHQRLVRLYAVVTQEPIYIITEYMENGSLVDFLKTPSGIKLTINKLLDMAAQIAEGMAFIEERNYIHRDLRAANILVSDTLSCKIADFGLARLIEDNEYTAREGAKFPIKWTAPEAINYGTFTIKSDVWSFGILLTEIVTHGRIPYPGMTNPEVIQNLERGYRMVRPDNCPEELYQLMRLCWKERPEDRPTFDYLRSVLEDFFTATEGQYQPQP

For `Cc1cc(-c2c(Cl)cccc2Cl)cc2nnc(Nc3ccc(OCC[N+]4([O-])CCCC4)cc3)nc12`, which Ki [1] is on record?
Its Ki is 11.7 nM.

And the Ki (Ephrin type-B receptor 4)?
The Ki was 7.27 nM.

And the AUC(0-inf) [2]?
Its AUC(0-inf) is 5350 ng·h/mL.

What about the AUC(0-inf) [3] of the same compound?
Its AUC(0-inf) is 6520 ng·h/mL.

And the AUC(0-inf) [4]?
The AUC(0-inf) was 6050 ng·h/mL.

And the AUC(0-inf) [5]?
The AUC(0-inf) was 4990 ng·h/mL.

And the C0 [6]?
Its C0 is 9030 ng/mL.

And the C0 (Mus musculus [7])?
The C0 was 4100 ng/mL.

And the C0 [8]?
Its C0 is 12200 ng/mL.

And the C0 (Rattus norvegicus [9])?
The C0 was 1080 ng/mL.

And the half-life [10]?
Its half-life is 0.9 h.

What about the half-life [11] of the same compound?
The half-life was 2.8 h.

What about the half-life [12] of the same compound?
The half-life was 1.6 h.

What about the half-life [13] of the same compound?
The half-life was 2.3 h.

And the Vd [14]?
Its Vd is 1.2 L/kg.

What about the Vd (Mus musculus [15]) of the same compound?
The Vd was 2.6 L/kg.

What about the Vd [16] of the same compound?
The Vd was 1.9 L/kg.

What about the Vd (Rattus norvegicus [17]) of the same compound?
Its Vd is 3.3 L/kg.

What about the clearance [18] of the same compound?
Its clearance is 15.6 mL/min/kg.

What about the CL/F [19] of the same compound?
Its CL/F is 11.6 mL/min/kg.

And the clearance [20]?
Its clearance is 13.8 mL/min/kg.

What about the CL/F [21] of the same compound?
The CL/F was 17 mL/min/kg.

What about the AUC (Mus musculus [22]) of the same compound?
Its AUC is 1390 ng·h/mL.

What about the AUC (Mus musculus [23]) of the same compound?
The AUC was 1400 ng·h/mL.
